{"data": "Measured values collected from several papers", "note": "Each line is one published result; the experiments were not run side by side."}
{"Compound": "CN(C(=O)n1cnc(-c2ccc[n+]([O-])c2)c1)C1CCCCC1", "species": "male cynomolgus monkey", "matrix": "plasma", "route": "oral", "dose": "0.3 mg/kg", "measurement": "Tmax", "value": "2 h"}
{"Compound": "CC(C)n1cc(C#N)c2cc(-n3cc(C(=O)O)cn3)ccc21", "species": "male human", "matrix": "plasma", "route": "oral", "dose": "600 mg", "notes": "single dose, fasted, healthy volunteers", "measurement": "AUC(0-inf)", "value": "99800 ng·h/mL"}
{"Compound": "COc1cc(C(=O)NC2CCN(C)CC2)c(F)cc1Nc1ncc(C(F)(F)F)c(Oc2cccc3c2C(=O)N(C)C3)n1", "species": "human", "matrix": "plasma", "route": "oral", "dose": "25 mg", "notes": "multiple doses, once daily, steady state, patients", "measurement": "AUC", "value": "5.1 µM·h"}
{"Compound": "CC(C)(O)c1ccccc1-c1ccc2[nH]c(/C=C/c3ccc(C(F)(F)F)cc3)nc2c1", "species": "male human", "matrix": "plasma", "route": "oral", "dose": "15 mg", "notes": "single dose, fasted", "measurement": "AUC(0-t)", "value": "1010 ng·h/mL"}
{"Compound": "CC(C)(C)c1ccc(O)c(CN(Cc2cc(C(C)(C)C)ccc2O)C2CCC(NC(N)=O)CC2)c1 (stereo not shown)", "species": "male C57BL/6 mouse", "matrix": "brain", "route": "intraperitoneal", "dose": "10 mg/kg", "notes": "single dose", "measurement": "tissue/plasma ratio", "value": 0.79}
{"Compound": "CCc1nc2c(C)cc(N3CCN(CC(=O)N4CC(O)C4)CC3)cn2c1N(C)c1nc(-c2ccc(F)cc2)c(C#N)s1", "species": "human", "matrix": "plasma", "route": "oral", "dose": "1000 mg", "notes": "single dose, fed, healthy volunteers", "measurement": "AUC(0-inf)", "value": "66000 ng·h/mL"}
{"Compound": "COc1ccc([C@@H]2CN(C(=O)[C@@H](O)CO)C[C@@]2(C)[C@@H](C)O)cc1OC1CN(c2ccc(C)cn2)C1", "species": "human", "matrix": "plasma", "route": "oral", "dose": "0.1 mg", "notes": "single dose, healthy volunteers", "measurement": "AUC(0-inf)", "value": "59.1 ng·h/mL"}
{"Compound": "CC(C)Oc1cccc(-c2cnc(N3CCC(C(N)=O)CC3)s2)c1", "species": "male Swiss mouse", "matrix": "brain", "route": "oral", "dose": "30 mg/kg", "notes": "single dose", "measurement": "tissue/plasma ratio", "value": 0.29}
{"Compound": "Cn1cc(-c2ccc(S(=O)(=O)[C@@H]3C[C@@H](C(=O)NC4(C#N)CC4)N(C(=O)C4(C(F)(F)F)CC4)C3)c(C(F)(F)F)c2)cn1", "species": "human", "matrix": "plasma", "route": "oral", "dose": "600 mg", "notes": "single dose, fasted, healthy volunteers", "measurement": "AUC(0-inf)", "value": "28700 ng·h/mL"}
{"Compound": "Fc1ccc(COC2CCN(Cc3ccc4[nH]cnc4c3)CC2)cc1F", "species": "mouse", "matrix": "brain", "route": "intraperitoneal", "dose": "5 mg/kg", "measurement": "unbound tissue/plasma ratio", "value": 3.7}
